Active and inactive are the calls of the source. The rule behind the calls is not given here.
What was measured:
[1] = Cytotoxicity against mouse Sarcoma 180 cells after 24 to 72 hrs by MTT assay; type: functional, cell-based
How it was run: (§1)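 MTT assay. IC50 taken as the drug concentration giving 50% inhibition of cell growth. Values are mean ± S.D. of four independent experiments, each run in triplicate.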

HEK-293T = assay: Cytotoxicity against human 293T cells after 24 to 72 hrs by MTT assay; type: cell-based; how it was run: as §1
[2] = Cytotoxicity against human HeLaS3 cells after 24 to 72 hrs by MTT assay; type: functional, cell-based; conditions: HeLa S3; how it was run: as §1
[3] = Cell cycle arrest in human HeLaS3 cells assessed as accumulation at G2/M phase after 48 hrs using propidium iodide staining by flow cytometry (reference value: 16.21%); type: functional, cell-based; conditions: HeLa S3
How it was run: (§2)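 HeLa S-3 cells incubated without (control) or with compound for 9, 24 or 48 h, then fixed and stained with propidium iodide. DNA content read by flow cytometry. Populations given as percent in sub-G1, G1, S and G2/M phases.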

[4] = Cell cycle arrest in human HeLaS3 cells assessed as accumulation at G2/M phase after 24 hrs using propidium iodide staining by flow cytometry (reference value: 16.21%); type: functional, cell-based; conditions: HeLa S3; how it was run: as §2
[5] = Cell cycle arrest in human HeLaS3 cells assessed as accumulation at G2/M phase after 9 hrs using propidium iodide staining by flow cytometry (reference value: 16.21%); type: functional, cell-based; conditions: HeLa S3; how it was run: as §2
[6] = Cell cycle arrest in human HeLaS3 cells assessed as accumulation at S phase after 48 hrs using propidium iodide staining by flow cytometry (reference value: 6.36%); type: functional, cell-based; conditions: HeLa S3
[7] = Cell cycle arrest in human HeLaS3 cells assessed as accumulation at S phase after 24 hrs using propidium iodide staining by flow cytometry (reference value: 6.36%); type: functional, cell-based; conditions: HeLa S3
[8] = Cell cycle arrest in human HeLaS3 cells assessed as accumulation at S phase after 9 hrs using propidium iodide staining by flow cytometry (reference value: 6.36%); type: functional, cell-based; conditions: HeLa S3
[9] = Cell cycle arrest in human HeLaS3 cells assessed as accumulation at G1 phase after 48 hrs using propidium iodide staining by flow cytometry (reference value: 75.29%); type: functional, cell-based; conditions: HeLa S3; how it was run: as §2
[10] = Cell cycle arrest in human HeLaS3 cells assessed as accumulation at G1 phase after 24 hrs using propidium iodide staining by flow cytometry (reference value: 75.29%); type: functional, cell-based; conditions: HeLa S3; how it was run: as §2
[11] = Cell cycle arrest in human HeLaS3 cells assessed as accumulation at G1 phase after 9 hrs using propidium iodide staining by flow cytometry (reference value: 75.29%); type: functional, cell-based; conditions: HeLa S3; how it was run: as §2
[12] = Cell cycle arrest in human HeLaS3 cells assessed as accumulation at sub-G1 phase after 48 hrs using propidium iodide staining by flow cytometry (reference value: 2.41%); type: functional, cell-based; conditions: HeLa S3; how it was run: as §2
[13] = Cell cycle arrest in human HeLaS3 cells assessed as accumulation at sub-G1 phase after 24 hrs using propidium iodide staining by flow cytometry (reference value: 2.41%); type: functional, cell-based; conditions: HeLa S3; how it was run: as §2
[14] = Cell cycle arrest in human HeLaS3 cells assessed as accumulation at sub-G1 phase after 9 hrs using propidium iodide staining by flow cytometry (reference value: 2.41%); type: functional, cell-based; conditions: HeLa S3; how it was run: as §2
HeLa S3 [15] = assay: Induction of apoptosis in human HeLaS3 cells assessed as DNA fragmentation after 48 hrs agarose-gel electrophoresis; type: functional, cell-based
How it was run: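 HeLa S-3 cells treated with compound for 48 h. Genomic DNA extracted and run on a 2% agarose gel beside a 100 bp ladder marker to detect DNA fragmentation.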

HeLa S3 [16] = assay: Induction of apoptosis in human HeLaS3 cells assessed as formation of chromatin condensation and fragmented nuclei after 48 hrs by Hoechst 33342 staining; type: functional, cell-based
How it was run: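 HeLa S-3 cells treated with compound for 48 h, then stained with Hoechst 33342. Nuclear chromatin examined by fluorescence microscopy for condensation and fragmented nuclei, with untreated cells as comparison.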

Row | SMILES | IC50 [1] [µM] | IC50 (HEK-293T) [µM] | IC50 [2] [µM] | other results
1 | CCCCC(=O)Nc1cc(Cl)cc2c1[nH]c1cnc(NCc3ccccc3)cc12 | 0.53 | 0.5 | 0.99 | –
2 | CCCCC(=O)Nc1cccc2c1[nH]c1cnc(N)cc12 | 38 | – | 56 | –
3 | O=C(Nc1cc(Cl)cc2c1[nH]c1cnc(NCc3ccccc3)cc12)c1ccncc1 | 7.9 | 8 | 13 | –
4 | O=C(Nc1cc(Cl)cc2c1[nH]c1cnc(NCc3ccccc3)cc12)C(F)(F)C(F)(F)F | 6.1 | – | 9.2 | –
5 | CCC(=O)Nc1cc(Cl)cc2c1[nH]c1cnc(NCc3ccccc3)cc12 | 5.4 | 5.8 | 9.9 | –
6 | O=C(Nc1ccc2[nH]c3cnc(NCc4ccccc4)cc3c2c1)c1ccccc1 | – | – | 10 | –
7 | Clc1ccc2[nH]c3cnc(NCc4ccccc4)cc3c2c1 | 1.8 | – | 2.8 | Activity [3]: 49%; Activity [4]: 69.5%; Activity [5]: 46.9%; Activity [6]: 11.3%; Activity [7]: 7.74%; Activity [8]: 10.9%; Activity [9]: 18.2%; Activity [10]: 8.2%; Activity [11]: 33%; Activity [12]: 21.4%; Activity [13]: 14.6%; Activity [14]: 9.14%; Activity (HeLa S3 [15]): Active; Activity (HeLa S3 [16]): Active
8 | CCCCNc1cc(Cl)cc2c1[nH]c1cnc(NCc3ccccc3)cc12 | 1.6 | 2.1 | 2.6 | –
9 | CC(C)Nc1cc(Cl)cc2c1[nH]c1cnc(NCc3ccccc3)cc12 | – | 0.7 | 1.1 | –
10 | Nc1cc2c(cn1)[nH]c1ccccc12 | 41 | – | 66 | –
11 | O=C(Nc1cc(Cl)cc2c1[nH]c1cnc(NCc3ccccc3)cc12)c1ccccc1 | 2.8 | 4.8 | 4.6 | Activity [3]: 55.3%; Activity [4]: 40.1%; Activity [5]: 49.1%; Activity [6]: 11.1%; Activity [7]: 12.7%; Activity [8]: 10.4%; Activity [9]: 11.7%; Activity [10]: 32.4%; Activity [11]: 33.9%; Activity [12]: 22%; Activity [13]: 14.8%; Activity [14]: 6.59%; Activity (HeLa S3 [15]): Active; Activity (HeLa S3 [16]): Active
12 | CC(C)C(=O)Nc1cc(Cl)cc2c1[nH]c1cnc(NCc3ccccc3)cc12 | 8 | 8 | 9 | –
13 | Nc1cc(Cl)cc2c1[nH]c1cnc(NCc3ccccc3)cc12 | 3.24 | 9.8 | 6.09 | –
14 | O=C(Nc1cc(Cl)cc2c1[nH]c1cnc(NCc3ccccc3)cc12)C(F)(F)C(F)(F)C(F)(F)F | 5.2 | – | 7 | –
15 | CC(=O)Nc1cc(Cl)cc2c1[nH]c1cnc(NCc3ccccc3)cc12 | 16.2 | 15 | 21 | –
16 | CCCNc1cc(Cl)cc2c1[nH]c1cnc(NCc3ccccc3)cc12 | 1.36 | 2 | 2.9 | –
17 | CCNc1cc(Cl)cc2c1[nH]c1cnc(NCc3ccccc3)cc12 | 0.24 | 0.36 | 0.27 | –
18 | Clc1cc(NCc2ccncc2)c2[nH]c3cnc(NCc4ccccc4)cc3c2c1 | 1 | 1.4 | 1.4 | –
19 | Clc1cc(NCc2ccco2)c2[nH]c3cnc(NCc4ccccc4)cc3c2c1 | – | 3.1 | 3.8 | –
20 | Clc1cc(Cl)c2[nH]c3cnccc3c2c1 | – | – | 0.2 | –
21 | Nc1cc2c(cn1)[nH]c1ccc(Cl)cc12 | 29 | – | 71 | –
22 | CCS(=O)(=O)Nc1cc(Cl)cc2c1[nH]c1cnc(NCc3ccccc3)cc12 | – | – | 4.84 | –
23 | CS(=O)(=O)Nc1cc(Cl)cc2c1[nH]c1cnc(NCc3ccccc3)cc12 | – | – | 8 | –
24 | O=[N+]([O-])c1ccc2[nH]c3cnc(NCc4ccccc4)cc3c2c1 | – | – | 28 | –
25 | Clc1ccc2[nH]c3cnc(NCc4cccc(Oc5ccccc5)c4)cc3c2c1 | 1.36 | – | 1.8 | –
26 | O=C(Nc1cc(Cl)cc2c1[nH]c1cnc(NCc3ccccc3)cc12)C(F)(F)F | 5.1 | – | 6.3 | –

Row | SMILES | IC50 [1] [µM] | IC50 (HEK-293T) [µM] | IC50 [2] [µM] | other results
27 | Clc1cc(NCc2cccs2)c2[nH]c3cnc(NCc4ccccc4)cc3c2c1 | 1.69 | 4 | 4.2 | –
28 | Clc1cc(NCc2ccccn2)c2[nH]c3cnc(NCc4ccccc4)cc3c2c1 | 1 | 1.1 | 1.5 | –
29 | c1ccc(CNc2cc3c(cn2)[nH]c2ccc(NCc4ccco4)cc23)cc1 | – | – | 15 | –
30 | CCS(=O)(=O)Nc1ccc2[nH]c3cnc(NCc4ccccc4)cc3c2c1 | – | – | 3.4 | –
31 | CNc1cccc2c1[nH]c1cnc(N)cc12 | – | – | 12 | –
32 | c1ccc(CNc2cc3c(cn2)[nH]c2ccccc23)cc1 | 0.44 | – | 0.11 | Activity [3]: 52.8%; Activity [4]: 67.7%; Activity [5]: 57%; Activity [6]: 16.2%; Activity [7]: 9.18%; Activity [8]: 14.3%; Activity [9]: 12.2%; Activity [10]: 6.93%; Activity [11]: 22.6%; Activity [12]: 18.8%; Activity [13]: 16.2%; Activity [14]: 6.08%; Activity (HeLa S3 [15]): Active; Activity (HeLa S3 [16]): Active
33 | O=C(Nc1cccc2c1[nH]c1cnc(NCc3ccccc3)cc12)c1ccccc1 | – | – | 0.141 | Activity [3]: 63.4%; Activity [4]: 71.1%; Activity [5]: 65.6%; Activity [6]: 9.05%; Activity [7]: 10.2%; Activity [8]: 9.4%; Activity [9]: 9.36%; Activity [10]: 12.8%; Activity [11]: 21.1%; Activity [12]: 18.2%; Activity [13]: 5.87%; Activity [14]: 3.89%; Activity (HeLa S3 [15]): Active; Activity (HeLa S3 [16]): Active
34 | Nc1ccc2[nH]c3cnc(NCc4ccccc4)cc3c2c1 | – | – | 11 | –
35 | O=C(Nc1cc(Cl)cc2c1[nH]c1cnc(NCc3ccccc3)cc12)c1ccccn1 | 1.9 | 4 | 3.7 | –
36 | Clc1cc(NCc2cccnc2)c2[nH]c3cnc(NCc4ccccc4)cc3c2c1 | 0.76 | 1 | 1.2 | –
37 | CNc1cccc2c1[nH]c1cnc(NCc3cccc(Oc4ccccc4)c3)cc12 | – | – | 0.032 | –
38 | CCCCC(=O)Nc1cc(Cl)cc2c1[nH]c1cnc(N)cc12 | 18.1 | – | 27 | –
39 | CNc1cccc2c1[nH]c1cnc(NCc3ccccc3)cc12 | 0.024 | – | 0.046 | –
40 | CNc1ccc2[nH]c3cnc(NCc4ccccc4)cc3c2c1 | – | – | 10 | –
41 | CS(=O)(=O)Nc1ccc2[nH]c3cnc(NCc4ccccc4)cc3c2c1 | – | – | 19 | –
42 | O=C(Nc1cc(Cl)cc2c1[nH]c1cnc(NCc3ccccc3)cc12)c1cccnc1 | 8.3 | 10 | 15 | –
43 | Clc1cc(NCc2ccccc2)c2[nH]c3cnc(NCc4ccccc4)cc3c2c1 | 2.6 | 3.8 | 4.2 | –
44 | CNc1cc(Cl)cc2c1[nH]c1cnc(NCc3ccccc3)cc12 | 0.25 | 0.35 | 0.2 | –
45 | Nc1cc2c(cn1)[nH]c1c(NC(=O)c3ccccc3)cccc12 | 98 | – | 118 | –
46 | CCCCCC(=O)Nc1cc(Cl)cc2c1[nH]c1cnc(NCc3ccccc3)cc12 | 0.92 | 1.4 | 2.13 | –
47 | CCCC(=O)Nc1cc(Cl)cc2c1[nH]c1cnc(NCc3ccccc3)cc12 | 1.35 | 2.3 | 2.6 | –
48 | CC(C)(C)C(=O)Nc1ccc2[nH]c3cnc(NCc4ccccc4)cc3c2c1 | – | – | 14 | –
49 | Nc1cc2c(cn1)[nH]c1c(NC(=O)c3ccccc3)cc(Cl)cc12 | 12.4 | – | 26.1 | –
50 | c1ccc(Oc2cccc(CNc3cc4c(cn3)[nH]c3ccccc34)c2)cc1 | 0.03 | – | 0.074 | –
51 | c1ccc(CNc2ccc3[nH]c4cnc(NCc5ccccc5)cc4c3c2)cc1 | – | – | 21 | –

From ChEMBL document CHEMBL2169842, “Structure-activity relationship in the antitumor activity of 6-, 8- or 6,8-substituted 3-benzylamino-β-carboline derivatives” (Bioorg Med Chem Lett, 2012)
